# Screening results: PubChem BioAssay, several laboratories
# Hits are enriched below; roughly 2.2% of the tested compounds scored in any of these assays.
# CR mimetic SO – lowers age-related superoxide in aged yeast cells. S. cerevisiae aged cells, superoxide DHE fluorescence; hits give low values. superoxide response (% of plate mean), % at 10 µM. AID 2690. 0.18% of 330,000 active;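 active = superoxide response under a set limit, about three screen SD below normal, cut at about 65% in these data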;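 note: yeast aged for seven days with compound at 30 °C before DHE staining; 100% = average MFI of all compound-treated wells on the plate with controls excluded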
# PglD DTNB – inhibitors of Campylobacter jejuni PglD acetyltransferase; purified PglD enzyme, DTNB colorimetric CoA detection; AID 602405; inhibition, % at 12.5 µM; 0.098% of 360,000 active; in the data active = inhibition above about 16%, passing the limit was not always enough
# Mot1-301 SUMO – SUMOylation pathway inhibition by Mot1-301 growth rescue | S. cerevisiae Mot1-301 growth rescue, ATP luminescence, 38.5C; percent above DMSO median, 100 means doubled | 1% of 320,000 active | growth rescue, % at 18.8 µM;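 active = every valid replicate shows activation above 250% relative to neutral control wells; inactive = the rest, any valid replicate at or below 250%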;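 note: OY570 slx delta 5 strain wells were the positive control but not used for scaling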
# rRNA inh HTS – inhibitors of bacterial rRNA selective over humanized ribosomes; AID 720706; GFP signal change (wild-type ribosome), % (test concentration not listed); 1.6% of 350,000 active; E. coli WT GFP vs humanized-ribosome RFP mutants, fluorescence, 24 h; hits give low values; DMSO median 0, no signal -100;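 active = significant combined selectivity score with lowered wild-type GFP, culture density cut under 30%, mutant RFP and density less affected; inactive = any of these conditions unmet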
# Cneo AK release – causes C. neoformans cell lysis; lysis activity, % at 15 µM; 0.2% of 360,000 active; adenylate kinase release luminescence, 4 h; normalised: neutral wells 0, clomiphene wells 100;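 active = mean lysis activity across replicates of at least 80%, whatever share of replicates individually reach that level; inactive = mean lysis activity below 80%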
#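 Material: C. neoformans cells | Amount: Yeast cell density of 5 × 10^6 cells/mL | Medium: Fresh YPD growth medium | Dosing: Single dose | Times: Static 4 h at 37 °C with compound, 1 h detection | Detection: AK luminescence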
# Active calls of the source: *; x = no result given; + = active, no number.
SMILES,CR mimetic SO,PglD DTNB,Mot1-301 SUMO,rRNA inh HTS,Cneo AK release
O=C(COc1ccc([N+](=O)[O-])cc1)NNC(=O)Nc1ccc([N+](=O)[O-])cc1,113,0,11,-19*,0
CN1CCN(C(=O)C[C@@H]2CC[C@H]3[C@@H](COC[C@H](O)CN3C(=O)Cc3ccccc3)O2)CC1,x,-45,x,3,94*
CN1CCN(CC(=O)N2CCn3c4c(c5cc(C6CCCCC6)ccc53)CCCC42)CC1 (stereo not given),105,-7,500*,x,8
COc1ccc(NC(=O)COC(=O)C2CCN(C(=O)c3ccc(Cl)cc3)CC2)c([N+](=O)[O-])c1,127,-3,12,-7,2
Cc1noc(NC(=O)c2cccc(C(F)(F)F)c2)c1Cl,105,x,x,-48*,x
C[C@H]1CN([C@@H](C)CO)C(=O)c2cc(NS(=O)(=O)c3cn(C)cn3)ccc2O[C@@H]1CN(C)Cc1ccc(C(F)(F)F)cc1,x,1,x,4,48
O=C(CNc1ccc2ccccc2c1)N/N=C/C=C/c1cccc([N+](=O)[O-])c1,92,x,11,-15*,x
O=C(N/N=C/c1ccc(O)cc1O)C(=O)N/N=C/c1ccc(O)cc1O,93,-9,-26,-24*,-4
Cc1ccc(S(=O)(=O)Nc2cccc3c2O[C@@H](CN(C)S(=O)(=O)c2ccc(F)cc2)[C@@H](C)CN([C@H](C)CO)C3=O)cc1,x,0,x,-3,-3
Cc1ccc(-c2c[n+](CC(=O)c3ccc(Br)cc3)c3n2CCCCC3)cc1,104,x,353,-51,x
C[C@H]1CN(C)C(=O)Cc2cc(N(C)C)ccc2O[C@H]1CN(C)S(C)(=O)=O,x,x,x,3,x
CC(C)CC#Cc1ccc2c(c1)O[C@@H](CN(C)C(=O)C1CCCCC1)[C@@H](C)CN([C@@H](C)CO)S2(=O)=O,x,1,x,1,1
CCOC(=O)NC(=S)Nc1ccc(C(C)(C)C)cc1,89,-4,10,-13,173*
Cc1onc(-c2ccccc2)c1C(=O)NNC(=S)NC(=O)c1ccc2c(c1)OCO2,159,-3,-22,-40*,0
COC(=O)Nc1ccc(S(=O)(=O)N2CCC(C(=O)NC3CCCCC3)CC2)cc1,110,0,308*,-1,-2
O=C(C[C@@H]1CC[C@@H]2[C@H](COC[C@H](O)CN2Cc2cccc(C(F)(F)F)c2)O1)NCc1ccccc1,x,-1,x,-6,97*
COc1ccc([N+](=O)[O-])cc1/C=N/NC(=O)CNC(=O)c1cccc(F)c1,91,-8,6,-23*,-9
CCOc1ccccc1N1CCN(S(=O)(=O)c2cccs2)CC1,74,6,-6,-24*,0
O=C(Cn1c(=O)c2sccc2n(Cc2cccc([N+](=O)[O-])c2)c1=O)NCCc1ccccc1,94,x,884*,13,x
CC(C)NC(=O)N[C@H]1CC[C@@H](CCNC(=O)C2CC2)O[C@@H]1CO,x,2,x,2,93*
Cc1cccnc1NC(=S)Nc1ccc(F)cc1F,112,x,9,17,x
O=C(O)[C@H](Cc1ccccc1)N1C(=O)c2c(Cl)c(Cl)c(Cl)c(Cl)c2C1=O,112,1,6,-39*,-1
COc1ccc(OCc2cc(C(=O)N3CCCCCCC3)no2)c(Cl)c1,105,-4,44,-44,0
C/C(=N\Nc1ccc(F)cc1F)c1ccc(F)cc1,105,x,219,x,x
CCCCCCCc1n[nH]c(=S)n1Cc1ccccc1,95,x,-12,-20,x
SMILES,CR mimetic SO,PglD DTNB,Mot1-301 SUMO,rRNA inh HTS,Cneo AK release
Cc1ccc(S(=O)(=O)NCCC(=O)OCC(=O)Nc2cccc(Cl)c2)cc1,77,5,-6,x,-2
COc1ccc(CNc2ncnc3cc(OC)c(OC)cc23)cc1OC,102,x,-4,-17*,x
Cc1cccc(Nc2ccc([N+](=O)[O-])cc2C(=O)O)c1,92,x,x,-6,x
Cc1ccc(S(=O)(=O)Nc2ccc3c(c2)CC(=O)N([C@@H](C)CO)C[C@H](C)[C@@H](CN(C)Cc2ccc(Cl)c(Cl)c2)O3)cc1,x,1,x,2,0
O=S(=O)(c1ccc2ccccc2c1)N1CCN(Cc2cccc(OCCO)c2)CC1,x,2,x,x,0
Cc1ccc(-c2ccc3c(c2)O[C@@H](CN(C)Cc2cccc(C(=O)O)c2)[C@@H](C)CN([C@H](C)CO)S3(=O)=O)cc1,x,-1,x,-5,1
Cc1ccc(NC(=O)/C(=C/c2cccs2)NC(=O)c2ccco2)cc1,88,x,31,x,x
CCO[C@@H]1OC(C(=O)N2CCCC2)=C[C@H](c2ccccc2)[C@H]1CCCO,x,-2,x,x,3
COCC#Cc1cnc2c(c1)C(=O)N([C@H](C)CO)C[C@H](C)[C@H](CN(C)C(=O)Cc1ccncc1)O2,x,-2,x,5,3
CC(=O)c1ccc(Nc2cc(C)nc3c(C)cccc23)cc1,97,6,22,13,0
C/C(=N\NC(=O)COc1ccccc1-c1ccccc1)c1ccccn1,90,-1,-17,-49*,0
CC(C)N(C(=O)Nc1ccc2nsnc2c1)C(C)C,102,x,x,-16*,x
COC(=O)c1cc(S(=O)(=O)NCC2CCN(C(=O)C(=O)c3cc4ccccc4o3)CC2)cs1,x,x,x,-19*,x
O=c1c(Cc2ccc(Cl)cc2Cl)c(O)ccn1Cc1ccncc1,105,x,6,-35*,x
CCC(=O)Nc1ccc2c(c1)C(=O)N(C)C[C@@H](OC)[C@@H](C)CN(C(=O)Cc1ccccn1)[C@H](C)CO2,x,0,x,2,-5
C/C(=N\NC(=O)c1cccnc1)c1ccccc1,100,5,-2,15,-1
C[C@H](CO)N1C[C@H](C)[C@H](CN(C)CC2CCCCC2)Oc2ccc(NC(=O)Nc3ccc4c(c3)OCO4)cc2C1=O,x,0,x,3,83*
COc1cc(/C=N/O)cc(Cl)c1OC,92,2,328*,12,-1
Cc1cc(Cl)ccc1NC(=S)NCc1ccc(F)cc1,105,-5,-1,-3,93*
Cc1ccc(NC(=O)c2cccc(N3C(=O)C4C5CCC(C5)C4C3=O)c2)c(C)c1 (stereo not given),104,x,+,x,x
Cc1noc(C)c1C(c1ccccc1)c1ccccc1,116,x,-6,-47*,x
CC(C)NC(=O)Nc1ccc2c(c1)CC(=O)N([C@@H](C)CO)C[C@@H](C)[C@@H](CN(C)C(=O)Nc1ccc3c(c1)OCO3)O2,x,1,x,1,-11
CN1CCN(C(=O)C[C@@H]2CC[C@H]3[C@@H](COC[C@H](O)CN3Cc3ccc4c(c3)OCO4)O2)CC1,x,-2,x,0,-2
Cc1ccc(OCc2nc(C#N)c(N3CCCCC3)o2)cc1,91,x,193,-32*,x
O=C1CC[C@@H](O)CCN1CC[C@H](Sc1ccccc1)c1ccccc1,92,2,274,-31*,2
